Data reported in ChEMBL document CHEMBL1123232, “Acyl, N-protected alpha-aminoacyl, and peptidyl derivatives as prodrug forms of the alcohol deterrent agent cyanamide” (J Med Chem, 1986).

Tests used:
Assay type in all cases: functional, organism-based
[1] = system: Rattus norvegicus; experiment: (§1) Tested for effect on ethanol derived blood Ach levels in rats at 1.0 mmol/kg
Method in brief: (§2)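 Fasted male Sprague-Dawley rats (185-225 g) received a single 1.0 mmol/kg ip dose at zero time, in saline or in 2% aqueous CMC if water-insoluble. Ethanol (2.0 g/kg, ip) was given at 2 or 15 h. Blood from open-chest cardiac puncture 1 h later went into 5 mM sodium azide. Headspace GC in duplicate against an AcH standard curve. Four rats per protocol; mean ± SE.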

[2] = system: Rattus norvegicus; experiment: as §1; method in brief: as §2; remark: listed apart in the source
[3] = system: Rattus norvegicus; experiment: Compound was tested for effect on ethanol derived blood Ach levels in rats at the administrations (pro drug administration of 1.0 mmol/kg) oral(po)
Method in brief: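 A single 1.0 mmol/kg dose was given by stomach tube at zero time to fasted male Sprague-Dawley rats (185-225 g). Ethanol (2.0 g/kg, ip) was given 1 h before sacrifice: blood sampled at 4 h, or over 48 h with ethanol at 1, 4, 11, 23, 35 and 47 h, two rats per time. Cardiac blood went into sodium azide; AcH was measured by headspace GC in duplicate.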

[4] = system: Rattus norvegicus; experiment: Compound was tested for effect on ethanol derived blood Ach levels in rats at administration (pro drug administration of 1.0 mmol/kg) ip; method in brief: as §2

| Structure (SMILES) | Concentration [1] [µM] | Concentration [2] [µM] | Concentration [3] [µM] | Concentration [4] [µM] |
| --- | --- | --- | --- | --- |
| N#CNC(=O)Cc1ccccc1 | 1300 | 1250 |  |  |
| N#CNC(=O)c1ccccc1 | 100 | 300 |  |  |
| CCCC(=O)NC#N | 250 | 1750 |  |  |
| CCCCCCCCCCCCCCCC(=O)NC#N | 1100 | 1600 | 1300 | 1150 |
| CC(C)(C)C(=O)NC#N | 200 | 1200 |  |  |
| N#CNC(=O)OCc1ccccc1 | 50 | 1200 |  |  |
| CCCCCCCCCCCCCCCCCC(=O)NC#N | 600 | 1300 |  |  |
| N#CNC(=O)[C@H](Cc1ccccc1)NC(=O)[C@@H]1CCC(=O)N1 | 150 | 1150 |  |  |
| CC(=O)NC#N | 50 | 250 | 350 | 400 |
| N#CN | 225 | 1050 |  |  |
| N#CNC(=O)C12CC3CC(CC(C3)C1)C2 | 75 | 1250 |  |  |
| N#CNC(=O)CNC(=O)c1ccccc1 | 200 | 400 |  |  |
| N#CNC(=O)C1CCC(=O)N1C(=O)OCc1ccccc1 (stereo not given) | 35 | 175 |  |  |
| CC(C)C[C@H](NC(=O)c1ccccc1)C(=O)NC#N | 300 | 1000 |  |  |
| CC(C)C[C@H](NC(=O)CNC(=O)OCc1ccccc1)C(=O)NC#N | 35 | 1050 |  |  |
| N#CNC(=O)CNC(=O)OCc1ccccc1 | 35 | 900 | 125 | 850 |
| CC(C)C[C@H](NC(=O)[C@@H]1CCC(=O)N1)C(=O)NC#N | 25 | 200 |  |  |
